The source of these data is ChEMBL document CHEMBL3232906, “2-Amino-3-(phenylsulfanyl)norbornane-2-carboxylate: an appealing scaffold for the design of Rac1-Tiam1 protein-protein interaction inhibitors” (J Med Chem, 2014).

Molecules are shown by their SMILES. The source made the active and inactive calls. The rule behind the calls is not given here.

The species named for assay [1] is Homo sapiens. The experiment in a line: Antimigratory activity against human smooth muscle cells assessed as inhibition of PDGF-BB-induced cell motility at 10 uM measured for 16 hrs by video microscopic analysis. In kind it is functional, cell-based. A digest of the protocol: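 SMCs seeded at 2 × 10^4 per well of 24-well tray in DMEM + 10% FCS, moved to 0.4% FCS for 48 h. Compound added at 10 μM final together with PDGF-BB 20 ng/mL. Time-lapse video microscopy at 37 °C for 16 h; cells manually tracked and distance covered measured for 10 cells per condition from three independent experiments, mean ± SD.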

The target in assay [2] is T1, Ras-related C3 botulinum toxin substrate 1/T-lymphoma invasion and metastasis-inducing protein 1 (Homo sapiens, UniProt P63000+Q13009). The experiment in a line: Inhibition of Rac1-Tiam1 interaction in human smooth muscle cells assessed as reduction of PDGF-BB stimulated GTP bound Rac1 level at 10 uM preincubated for 4 hrs followed by PDGF-BB stimulation measured after 2 mins by G-LISA assay relative to control. It counts as cell-based. In short, it runs like this:
(§1)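 Cultured human aortic SMCs seeded at 2 × 10^5/35 mm dish in DMEM + 10% FCS, switched after 24 h to 0.4% FCS for 48 h. Compounds (DMSO stocks) added at 10 μM final for 4 h, then PDGF-BB 20 ng/mL for 2 min. Lysates analysed by G-LISA (RBD-coated plate, antibody/HRP detection) for Rac1–GTP or RhoA–GTP. Mean ± SD of triplicates.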

The target in assay [3] is Transforming protein RhoA (Homo sapiens) (UniProt P61586). The experiment in a line: Activation of RhoA in human smooth muscle cells assessed as PDGF-BB stimulated GTP bound protein level at 10 uM preincubated for 4 hrs followed by PDGF-BB stimulation measured after 2 mins by G-LISA assay. In kind it is cell-based. In short, it runs like this: as §1
Transforming protein RhoA (Homo sapiens), sequence (P61586 whole entry): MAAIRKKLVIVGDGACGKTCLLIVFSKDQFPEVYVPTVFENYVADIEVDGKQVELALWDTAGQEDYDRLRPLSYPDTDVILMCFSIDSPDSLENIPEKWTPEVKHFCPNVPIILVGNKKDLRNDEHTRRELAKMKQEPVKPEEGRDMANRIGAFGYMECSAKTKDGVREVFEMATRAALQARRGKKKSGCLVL
Assay [4] addresses T1, Ras-related C3 botulinum toxin substrate 1/T-lymphoma invasion and metastasis-inducing protein 1. The experiment in a line: Inhibition of Rac1-Tiam1 interaction in human smooth muscle cells assessed as reduction of PDGF-BB stimulated GTP bound Rac1 level preincubated for 4 hrs followed by PDGF-BB stimulation measured after 2 mins by G-LISA assay. In kind it is cell-based. In short, it runs like this: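 SMCs serum-starved (0.4% FCS, 48 h) after seeding at 2 × 10^5/35 mm dish, treated 4 h with compound at 1, 2.5, 5 and 10 μM final, then stimulated with PDGF-BB 20 ng/mL for 2 min. Rac1–GTP in lysates read by G-LISA (Rac1-RBD plate, primary antibody plus HRP secondary). IC50 from concentration–response; triplicates, mean ± SD.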

One may read the inhibition as the share of the control response that was lost under treatment. In general, IC50 refers to the concentration that inhibits the measured activity by half. Regarding `CCOC(=O)[C@]1(N)[C@@H]2C[C@@H](C[C@H]2c2cccc(Nc3ccc(N)cc3)c2)[C@@H]1Sc1ccccc1` (relative stereo), in assay [1], the inhibition entry is “Active”. Further, the inhibition was 75% in assay [2] and “Dose-dependent effect” in assay [4]. Further, the outcome in assay [3] was Active. In addition, the IC50 in assay [4] is 2500 nM.

Turning to `CCOC(=O)[C@@]1(N)[C@@H]2C[C@@H](C[C@H]2c2cccc(Nc3ccc(N)cc3)c2)[C@@H]1Sc1ccccc1` (relative stereo), the inhibition result in assay [2] was “Active”. For the same compound, in assay [3], the result was Active.

`CCOC(=O)[C@@]1(N)[C@@H]2C[C@@H]([C@@H](c3cccc(Nc4ccc(N)cc4)c3)C2)[C@@H]1Sc1ccccc1` (relative stereo): in assay [2], the inhibition entry was “Active”. Also, the outcome in assay [3] was Active.

In the case of `CCOC(=O)[C@]1(N)[C@@H]2C[C@@H](C[C@H]2c2cccc(Nc3ccc(N)cc3)c2)[C@H]1Sc1ccccc1` (relative stereo), the inhibition entry in assay [2] is “Active”. The result in assay [3] was Active.

For `CCOC(=O)[C@]1(N)[C@@H]2C[C@@H]([C@@H](c3cccc(Nc4ccc(N)cc4)c3)C2)[C@@H]1Sc1ccccc1` (relative stereo), the inhibition entry in assay [2] was “Active”. Besides, in assay [3], the result was Active.

`CCOC(=O)[C@]1(N)[C@@H]2C[C@@H]([C@@H](c3cccc(Nc4ccc(N)cc4)c3)C2)[C@H]1Sc1ccccc1` (relative stereo): the inhibition result in assay [2] was “Active”. Further, the outcome in assay [3] was Active.
